Measured values taken from ChEMBL document CHEMBL4196173, “Stabilized β-Hairpin Peptide Inhibits Insulin Degrading Enzyme” (J Med Chem, 2018).
Calls of active or inactive are those of the source. No cut-off for these calls is given here.

Key:
Mus musculus [1] = assay: Effect on basal beta-endrophins levels in lean C57BL/6J mouse at 80 mg/kg, ip after 30 to 120 mins post injection by ELISA; type: ADME, organism-based; details: in vivo
Summary of the method: (§1)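 Male lean C57BL/6J mice received 80 mg kg−1 i.p. (n = 5) or PBS. At 30 or 120 min, heparinized blood was taken from tail or eye socket and spun to plasma. Insulin (5 μL plasma), C-peptide, glucagon, beta-endorphin and TNF alpha (10 μL each) were measured by ultrasensitive ELISA. Mean ± SEM, two-tailed t test.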

[2] = Selectivity ratio of IC50 for ACE (unknown origin) to IC50 for mouse His-tagged IDE (42 to 1019 residues)
[3] = Hemolytic activity against mouse RBC at 300 uM after 1 hr at 310 K; type: ADME, cell-based, Erythrocyte; details: mouse red blood cells (erythrocytes), read-out: Activity
Summary of the method: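 Fresh mouse red cells were washed six times and suspended at 1 × 10^8 cells/mL in PBS. Peptides at 2.3–300 μM were added for 1 h at 310 K. After centrifugation, hemoglobin in the supernatant was read at 576 nm. PBS served as 0% and 0.1% Triton X-100 as 100% lysis. Three independent experiments in duplicate.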

Mus musculus [4] = assay: Toxicity in lean C57BL/6J mouse assessed as behavioral changes at 80 mg/kg, ip; type: organism-based; details: in vivo
Summary of the method: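 Male lean C57BL/6J mice (13–15 weeks) received 80 mg kg−1 i.p. or PBS vehicle (n = 6 each). Behaviour and body weight were monitored.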

Mus musculus [5] = assay: Induction of insulin levels in lean C57BL/6J mouse at 80 mg/kg, ip after 30 to 120 mins post injection by ELISA; type: functional, organism-based; summary of the method: as §1
Mus musculus [6] = assay: Hypoglycemic activity in lean C57BL/6J mouse at 80 mg/kg, ip administered 30 min prior to insulin injection measured up to 75 mins post insulin injection by ITT; type: functional, organism-based
Summary of the method: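 Lean male mice were fasted 6 h, then given 80 mg kg−1 i.p. or PBS (n = 6) 30 min before subcutaneous insulin (0.25 U kg−1 in saline). Tail blood glucose was read at −30 to 75 min. Mean ± SEM, two-tailed t test, repeated three times.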

[7] = Drug uptake in brain parenchyma of lean C57BL/6J mouse at 40 mg/kg, iv using cy5-labeled compound by two-photon microscopic analysis; details: in vivo
Mus musculus [8] = assay: Effect on basal TNFalpha levels in lean C57BL/6J mouse at 80 mg/kg, ip after 30 to 120 mins post injection by ELISA; type: ADME, organism-based; details: in vivo; summary of the method: as §1
Insulin-degrading enzyme = Insulin-degrading enzyme (Homo sapiens, UniProt P14735, E111Q); assay: Binding affinity to IDE E111Q mutant (unknown origin) using N-terminal FITC-labeled compound after 2 hrs in absence of light at 298 K by fluorescence polarization assay
Insulin-degrading enzyme, sequence (P14735 whole entry E111Q): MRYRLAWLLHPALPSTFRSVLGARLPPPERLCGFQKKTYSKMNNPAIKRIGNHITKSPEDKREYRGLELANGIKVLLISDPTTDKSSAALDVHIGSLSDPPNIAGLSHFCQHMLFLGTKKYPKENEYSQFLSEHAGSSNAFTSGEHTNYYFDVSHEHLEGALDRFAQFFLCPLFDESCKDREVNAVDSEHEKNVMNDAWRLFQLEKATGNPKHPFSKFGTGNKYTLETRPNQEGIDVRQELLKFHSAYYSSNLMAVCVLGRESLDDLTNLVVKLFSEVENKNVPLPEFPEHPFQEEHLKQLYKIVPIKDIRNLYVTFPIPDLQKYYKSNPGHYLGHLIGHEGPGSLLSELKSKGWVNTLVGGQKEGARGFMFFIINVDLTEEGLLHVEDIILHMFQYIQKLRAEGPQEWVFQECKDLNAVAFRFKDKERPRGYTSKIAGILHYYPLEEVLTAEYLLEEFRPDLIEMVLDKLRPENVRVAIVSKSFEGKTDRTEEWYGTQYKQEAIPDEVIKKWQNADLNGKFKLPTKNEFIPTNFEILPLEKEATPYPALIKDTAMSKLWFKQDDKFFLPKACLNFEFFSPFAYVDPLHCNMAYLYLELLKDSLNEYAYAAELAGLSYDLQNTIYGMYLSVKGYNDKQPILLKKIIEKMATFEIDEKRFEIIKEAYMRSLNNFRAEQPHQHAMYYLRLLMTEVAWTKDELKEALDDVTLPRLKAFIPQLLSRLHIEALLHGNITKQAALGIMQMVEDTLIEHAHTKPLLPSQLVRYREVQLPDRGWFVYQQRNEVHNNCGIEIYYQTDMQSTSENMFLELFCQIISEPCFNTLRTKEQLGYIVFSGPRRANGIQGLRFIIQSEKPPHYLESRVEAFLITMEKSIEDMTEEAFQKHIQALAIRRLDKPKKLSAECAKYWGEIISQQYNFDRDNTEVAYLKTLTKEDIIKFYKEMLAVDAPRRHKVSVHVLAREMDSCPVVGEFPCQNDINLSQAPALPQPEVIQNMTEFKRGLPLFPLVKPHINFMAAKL
Summary of the method: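 IDE-E111Q was titrated against 20 nM FITC-labelled peptide in 20 mM Tris-HCl pH 8.0, 50 mM NaCl, 1 mM TCEP and incubated 2 h at 277 K in the dark. Polarization was read at 298 K (ex 480, em 535 nm) and plotted against IDE concentration. Three independent experiments, each in duplicate.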

[9] = biological target: Insulin-degrading enzyme (Homo sapiens) (UniProt P14735); assay: Inhibition of IDE (unknown origin) assessed as potentiation of insulin-induced AKT phosphorylation in rat skeletal muscle cells at 100 uM preincubated up to 12 hrs followed by insulin addition and measured after 10 mins by Western blot analysis; type: cell-based
Insulin-degrading enzyme (Homo sapiens), sequence (P14735 whole entry, the tested form may be a part): as the sequence (P14735 whole entry E111Q) above, with Q111E counted along it
Summary of the method: (§2)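 Rat skeletal muscle cells were treated with 100 nM IDE plus peptide, for 10 min or at time points up to 24 h with 100 μM. Insulin (10 nM) was then added for 10 min. RIPA lysates were run on 10% SDS-PAGE and blotted for pAKT and AKT with GAPDH as loading control. Densitometry on three regions, two-tailed t test.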

[10] = Metabolic stability in 25% mouse serum assessed as compound remaining at 250 uM up to 24 hrs by LC-MS analysis; type: ADME, cell-free
Summary of the method: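 Peptide at a final 250 μM in 25% mouse serum was incubated at 310 K for 0–24 h. Samples were quenched in 12% TCA in H2O/CH3CN (1:1) and chilled at 277 K for 15 min. After centrifugation, the intact peptide in the supernatant was quantified by LC–MS. Three independent experiments.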

HeLa = assay: Cytotoxicity against human HeLa cells assessed as reduction in cell viability at <300 uM after 24 hrs at 310 K by MTT assay; type: cell-based
Summary of the method: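 HeLa cells were grown overnight in DMEM with 10% FBS, then exposed to serial dilutions starting at 300 μM in medium with 5% FBS for 24 h at 310 K under 5% CO2. MTT was added for a further 4 h and formazan absorbance read at 490 nm. Three independent experiments in duplicate.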

[11] = biological target: Insulin-degrading enzyme (Homo sapiens) (UniProt P14735); assay: Inhibition of IDE (unknown origin) assessed as potentiation of insulin-induced AKT phosphorylation in rat skeletal muscle cells at 100 uM preincubated for 10 mins followed insulin addition measured by Western blot analysis; type: cell-based; summary of the method: as §2
[12] = Selectivity ratio of IC50 for NEP (unknown origin) to IC50 for mouse His-tagged IDE (42 to 1019 residues)
Mus musculus [13] = assay: Effect on glucose levels in lean C57BL/6J mouse at 80 mg/kg, ip administered 30 min prior to glucose stimulation measured up to 120 min […]; type: ADME, organism-based; details: in vivo
Mus musculus [14] = assay: AUC (0 to 43 hrs) in lean C57BL/6J mouse at 100 mg/kg, ip by LC-MS analysis; type: ADME, organism-based; set-up: time < 43 hr, dose 100 mg/kg, route intraperitoneal; details: in vivo
Summary of the method: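 Male lean C57BL/6J mice, 13–15 weeks old, given one i.p. dose of 100 mg kg−1 (n = 5). Tail or eye-socket blood was taken from 20 min to 43 h and spun to plasma. 30 μL plasma was mixed with 100 μL 10% TCA in H2O/CH3CN (1:1) and chilled at 277 K for 15 min. After centrifugation the peptide left in the supernatant was quantified by LC–MS. Two independent experiments.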

[15] = Selectivity ratio of IC50 for ECE-1 (unknown origin) to IC50 for mouse His-tagged IDE (42 to 1019 residues)

Which Activity (Mus musculus [1]) does the source give for CC(=O)N[C@@H](CCC(=O)O)C(=O)N[C@@H](Cc1c[nH]c2ccccc12)C(=O)N[C@@H](CCCNC(=N)N)C(=O)N[C@@H](Cc1ccccc1)C(=O)N[C@H]1CC(=O)NC[C@@H](C(=O)N[C@@H](CC(C)C)C(=O)N[C@@H](Cc2ccc(O)cc2)C(=O)N[C@@H](CC(C)C)C(=O)N[C@H](C(=O)N[C@@H](CS)C(=O)NCC(N)=O)C(C)C)NC(=O)[C@H](CCC(=O)O)NC(=O)[C@@H]2CCCN2C(=O)[C@H]2CCCN2C(=O)CNC1=O here?
Its Activity is “Non-Toxic”.

What about the Ratio IC50 [2] of the same compound?
The Ratio IC50 was > 1000.

And the hemolysis at 1 h, 300 µM [3]?
The hemolysis at 1 h, 300 µM was < 10%.

And the Activity (Mus musculus [4])?
The Activity was “Non-Toxic”.

And the Activity (Mus musculus [5])?
Its Activity is “Active”.

What about the Activity (Mus musculus [6]) of the same compound?
Its Activity is “Active”.

What about the Drug uptake [7] of the same compound?
Its Drug uptake is “Not Active”.

And the Activity (Mus musculus [8])?
Its Activity is “Non-Toxic”.

What about the Kd (Insulin-degrading enzyme) of the same compound?
The Kd was 22 nM.

And the inhibition [9]?
The inhibition was “Active”.

And the Stability [10]?
Its Stability is “Unstable”.

And the Activity (HeLa)?
The Activity was “Non-Toxic”.

What about the inhibition [11] of the same compound?
The inhibition was “Active”.

What about the Ratio IC50 [12] of the same compound?
The Ratio IC50 was > 1000.

What about the Activity (Mus musculus [13]) of the same compound?
The Activity was “Non-Toxic”.

And the AUC (Mus musculus [14])?
Its AUC is 7600 µg·h/mL.

What about the Ratio IC50 [15] of the same compound?
Its Ratio IC50 is > 1000.
